Measurements from ChEMBL document CHEMBL4152256, “Structure-activity relationship of new antimalarial 1-aryl-3-susbtituted propanol derivatives: Synthesis, preliminary toxicity profiling, parasite life cycle stage studies, target exploration, and targeted delivery” (Eur J Med Chem, 2018).

Legend:
[1] = Selectivity index, ratio of CC50 for human HepG2A16 cells by MTT assay to IC50 for multidrug-resistant Plasmodium falciparum FCR-3; assay type: toxicity; details: HepG2A16 cells, read-out: Ratio CC50/IC50
In short: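 HepG2-A16 human hepatoma cells were tested by MTT viability assay to give CC50. Blood-stage activity was measured against the multidrug-resistant P. falciparum FCR-3 strain by [3H]-hypoxanthine incorporation to give IC50. SI = CC50 HepG2 / FCR-3 IC50.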

[2] = Cytotoxicity against human HepG2A16 cells by MTT assay; assay type: cell-based; details: HepG2A16 cells
In short: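 MTT viability assay on HepG2-A16 cells, giving CC50 values.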

Plasmodium falciparum [3] = experiment: Antiplasmodial activity against multidrug-resistant Plasmodium falciparum FCR-3 by [3H]-hypoxanthine incorporation assay; assay type: functional, organism-based, FCR-3/Gambia; details: Plasmodium falciparum, FCR-3/Gambia
In short: (§1)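 Blood-stage P. falciparum 3D7 and FCR-3 were tested by a modified [3H]-hypoxanthine incorporation assay. Chloroquine was the reference in all runs.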

Plasmodium falciparum [4] = experiment: Antiplasmodial activity against chloroquine-sensitive Plasmodium falciparum 3D7 by [3H]-hypoxanthine incorporation assay; assay type: functional, organism-based; details: Plasmodium falciparum, 3D7; in short: as §1
[5] = Genotoxicity in Salmonella typhimurium TA1535 harboring pSK1002 assessed as umu gene induction at 0.001 mg/ml in presence of Sprague-Dawley rat liver S9 fraction after by SOS/umu assay relative to control; assay type: toxicity, organism-based; details: salmonella enterica subsp. enterica serovar typhimurium, read-out: FC
[6] = Genotoxicity in Salmonella typhimurium TA1535 harboring pSK1002 assessed as umu gene induction at 0.031 mg/ml in presence of Sprague-Dawley rat liver S9 fraction after by SOS/umu assay relative to control; assay type: toxicity, organism-based; details: salmonella enterica subsp. enterica serovar typhimurium, read-out: FC
[7] = Genotoxicity in Salmonella typhimurium TA1535 harboring pSK1002 assessed as umu gene induction at 0.002 mg/ml in absence of Sprague-Dawley rat liver S9 fraction after by SOS/umu assay relative to control; assay type: toxicity, organism-based; details: salmonella enterica subsp. enterica serovar typhimurium, read-out: FC
[8] = Genotoxicity in Salmonella typhimurium TA1535 harboring pSK1002 assessed as umu gene induction at 0.001 mg/ml in absence of Sprague-Dawley rat liver S9 fraction after by SOS/umu assay relative to control; assay type: toxicity, organism-based; details: salmonella enterica subsp. enterica serovar typhimurium, read-out: FC
[9] = Genotoxicity in Salmonella typhimurium TA1535 harboring pSK1002 assessed as umu gene induction at 0.004 mg/ml in presence of Sprague-Dawley rat liver S9 fraction after by SOS/umu assay relative to control; assay type: toxicity, organism-based; details: salmonella enterica subsp. enterica serovar typhimurium, read-out: FC
[10] = Genotoxicity in Salmonella typhimurium TA1535 harboring pSK1002 assessed as umu gene induction at 0.004 mg/ml in absence of Sprague-Dawley rat liver S9 fraction after by SOS/umu assay relative to control; assay type: toxicity, organism-based; details: salmonella enterica subsp. enterica serovar typhimurium, read-out: FC
[11] = Genotoxicity in Salmonella typhimurium TA1535 harboring pSK1002 assessed as umu gene induction at 0.016 mg/ml in absence of Sprague-Dawley rat liver S9 fraction after by SOS/umu assay relative to control; assay type: toxicity, organism-based; details: salmonella enterica subsp. enterica serovar typhimurium, read-out: FC
[12] = Genotoxicity in Salmonella typhimurium TA1535 harboring pSK1002 assessed as umu gene induction at 0.002 mg/ml in presence of Sprague-Dawley rat liver S9 fraction after by SOS/umu assay relative to control; assay type: toxicity, organism-based; details: salmonella enterica subsp. enterica serovar typhimurium, read-out: FC
[13] = Genotoxicity in Salmonella typhimurium TA1535 harboring pSK1002 assessed as survival at 0.001 mg/ml in presence of Sprague-Dawley rat liver S9 fraction after by SOS/umu assay relative to control; assay type: toxicity, organism-based; details: salmonella enterica subsp. enterica serovar typhimurium, read-out: Survival
[14] = Genotoxicity in Salmonella typhimurium TA1535 harboring pSK1002 assessed as umu gene induction at 0.008 mg/ml in absence of Sprague-Dawley rat liver S9 fraction after by SOS/umu assay relative to control; assay type: toxicity, organism-based; details: salmonella enterica subsp. enterica serovar typhimurium, read-out: FC
[15] = Genotoxicity in Salmonella typhimurium TA1535 harboring pSK1002 assessed as umu gene induction at 0.008 mg/ml in presence of Sprague-Dawley rat liver S9 fraction after by SOS/umu assay relative to control; assay type: toxicity, organism-based; details: salmonella enterica subsp. enterica serovar typhimurium, read-out: FC
[16] = Genotoxicity in Salmonella typhimurium TA1535 harboring pSK1002 assessed as survival at 0.031 mg/ml in presence of Sprague-Dawley rat liver S9 fraction after by SOS/umu assay relative to control; assay type: toxicity, organism-based; details: salmonella enterica subsp. enterica serovar typhimurium, read-out: Survival
[17] = Genotoxicity in Salmonella typhimurium TA1535 harboring pSK1002 assessed as survival at 0.004 mg/ml in presence of Sprague-Dawley rat liver S9 fraction after by SOS/umu assay relative to control; assay type: toxicity, organism-based; details: salmonella enterica subsp. enterica serovar typhimurium, read-out: Survival
[18] = Genotoxicity in Salmonella typhimurium TA1535 harboring pSK1002 assessed as survival at 0.008 mg/ml in presence of Sprague-Dawley rat liver S9 fraction after by SOS/umu assay relative to control; assay type: toxicity, organism-based; details: salmonella enterica subsp. enterica serovar typhimurium, read-out: Survival
[19] = Genotoxicity in Salmonella typhimurium TA1535 harboring pSK1002 assessed as umu gene induction at 0.016 mg/ml in presence of Sprague-Dawley rat liver S9 fraction after by SOS/umu assay relative to control; assay type: toxicity, organism-based; details: salmonella enterica subsp. enterica serovar typhimurium, read-out: FC
[20] = Genotoxicity in Salmonella typhimurium TA1535 harboring pSK1002 assessed as survival at 0.001 mg/ml in absence of Sprague-Dawley rat liver S9 fraction after by SOS/umu assay relative to control; assay type: toxicity, organism-based; details: salmonella enterica subsp. enterica serovar typhimurium, read-out: Survival
[21] = Genotoxicity in Salmonella typhimurium TA1535 harboring pSK1002 assessed as umu gene induction at 0.031 mg/ml in absence of Sprague-Dawley rat liver S9 fraction after by SOS/umu assay relative to control; assay type: toxicity, organism-based; details: salmonella enterica subsp. enterica serovar typhimurium, read-out: FC
[22] = Genotoxicity in Salmonella typhimurium TA1535 harboring pSK1002 assessed as survival at 0.002 mg/ml in absence of Sprague-Dawley rat liver S9 fraction after by SOS/umu assay relative to control; assay type: toxicity, organism-based; details: salmonella enterica subsp. enterica serovar typhimurium, read-out: Survival
[23] = Genotoxicity in Salmonella typhimurium TA1535 harboring pSK1002 assessed as survival at 0.016 mg/ml in presence of Sprague-Dawley rat liver S9 fraction after by SOS/umu assay relative to control; assay type: toxicity, organism-based; details: salmonella enterica subsp. enterica serovar typhimurium, read-out: Survival
[24] = Genotoxicity in Salmonella typhimurium TA1535 harboring pSK1002 assessed as survival at 0.016 mg/ml in absence of Sprague-Dawley rat liver S9 fraction after by SOS/umu assay relative to control; assay type: toxicity, organism-based; details: salmonella enterica subsp. enterica serovar typhimurium, read-out: Survival
[25] = Genotoxicity in Salmonella typhimurium TA1535 harboring pSK1002 assessed as survival at 0.031 mg/ml in absence of Sprague-Dawley rat liver S9 fraction after by SOS/umu assay relative to control; assay type: toxicity, organism-based; details: salmonella enterica subsp. enterica serovar typhimurium, read-out: Survival
[26] = Genotoxicity in Salmonella typhimurium TA1535 harboring pSK1002 assessed as survival at 0.002 mg/ml in presence of Sprague-Dawley rat liver S9 fraction after by SOS/umu assay relative to control; assay type: toxicity, organism-based; details: salmonella enterica subsp. enterica serovar typhimurium, read-out: Survival
[27] = Genotoxicity in Salmonella typhimurium TA1535 harboring pSK1002 assessed as survival at 0.008 mg/ml in absence of Sprague-Dawley rat liver S9 fraction after by SOS/umu assay relative to control; assay type: toxicity, organism-based; details: salmonella enterica subsp. enterica serovar typhimurium, read-out: Survival
[28] = Genotoxicity in Salmonella typhimurium TA1535 harboring pSK1002 assessed as survival at 0.004 mg/ml in absence of Sprague-Dawley rat liver S9 fraction after by SOS/umu assay relative to control; assay type: toxicity, organism-based; details: salmonella enterica subsp. enterica serovar typhimurium, read-out: Survival

OC(CCN1CC=C(c2ccc(F)cc2)CC1)c1ccc(Br)cc1 (stereo unspecified)
selectivity ratio [1]: 41
CC50 [2]: 109 µM
IC50 (Plasmodium falciparum [3]): 2.68 µM
IC50 (Plasmodium falciparum [4]): 5.42 µM

OC(CCN1CC=C(c2ccc(F)cc2)CC1)c1ccc(F)c(Cl)c1 (stereo unspecified)
selectivity ratio [1]: 8
CC50 [2]: 54.1 µM
IC50 (Plasmodium falciparum [3]): 7.06 µM
IC50 (Plasmodium falciparum [4]): 2.27 µM

COC(=O)c1ccc(C(O)CCN2CC=C(c3ccc(F)cc3)CC2)cc1 (stereo unspecified)
selectivity ratio [1]: 451
fold induction at 0.001 mg/ml [5]: 0.8
fold induction at 0.031 mg/ml [6]: 0.7
fold induction at 0.002 mg/ml [7]: 0.9
fold induction at 0.001 mg/ml [8]: 0.7
CC50 [2]: 509 µM
fold induction at 0.004 mg/ml [9]: 0.9
fold induction at 0.004 mg/ml [10]: 0.8
IC50 (Plasmodium falciparum [3]): 1.13 µM
fold induction at 0.016 mg/ml [11]: 1
fold induction at 0.002 mg/ml [12]: 1
viability at 0.001 mg/ml [13]: 110%
fold induction at 0.008 mg/ml [14]: 0.9
fold induction at 0.008 mg/ml [15]: 1
IC50 (Plasmodium falciparum [4]): 10.5 µM
viability at 0.031 mg/ml [16]: 138%
viability at 0.004 mg/ml [17]: 101%
viability at 0.008 mg/ml [18]: 104%
fold induction at 0.016 mg/ml [19]: 1
viability at 0.001 mg/ml [20]: 124%
fold induction at 0.031 mg/ml [21]: 0.9
viability at 0.002 mg/ml [22]: 109%
viability at 0.016 mg/ml [23]: 103%
viability at 0.016 mg/ml [24]: 89.4%
viability at 0.031 mg/ml [25]: 94.4%
viability at 0.002 mg/ml [26]: 103%
viability at 0.008 mg/ml [27]: 97.5%
viability at 0.004 mg/ml [28]: 99.4%

O=[N+]([O-])c1ccc(N2CCN(CCC(O)c3ccc(F)c4ccccc34)CC2)c(C(F)(F)F)c1 (stereo unspecified)
IC50 (Plasmodium falciparum [3]): 0.5 µM

COc1ccccc1N1CCN(CCC(O)c2ccc3ccccc3c2)CC1 (stereo unspecified)
selectivity ratio [1]: 36
CC50 [2]: 95 µM
IC50 (Plasmodium falciparum [3]): 2.63 µM
IC50 (Plasmodium falciparum [4]): 4.08 µM

COc1ccc(C(O)CCN2CC=C(c3ccc(F)cc3)CC2)cc1 (stereo unspecified)
selectivity ratio [1]: 13
CC50 [2]: 152 µM
IC50 (Plasmodium falciparum [3]): 11.5 µM
IC50 (Plasmodium falciparum [4]): 18.2 µM

COc1ccccc1N1CCN(CCC(O)c2ccc(-c3ccccc3)cc2)CC1 (stereo unspecified)
selectivity ratio [1]: 9
CC50 [2]: 24.4 µM
IC50 (Plasmodium falciparum [3]): 2.78 µM
IC50 (Plasmodium falciparum [4]): 7.25 µM

O=[N+]([O-])c1ccc(N2CCC(NCCC(O)c3ccccc3)CC2)c(C(F)(F)F)c1 (stereo unspecified)
selectivity ratio [1]: 15
CC50 [2]: 27.6 µM
IC50 (Plasmodium falciparum [3]): 1.8 µM
IC50 (Plasmodium falciparum [4]): 4.42 µM

OC(CCN1CC=C(c2ccc(F)cc2)CC1)c1ccc(F)c(F)c1 (stereo unspecified)
selectivity ratio [1]: 48
CC50 [2]: 97 µM
IC50 (Plasmodium falciparum [3]): 2.01 µM
IC50 (Plasmodium falciparum [4]): 2.79 µM

N#Cc1ccc(C(O)CCNC2CCN(c3ccc([N+](=O)[O-])cc3C(F)(F)F)CC2)cc1 (stereo unspecified)
selectivity ratio [1]: 11
CC50 [2]: 23 µM
IC50 (Plasmodium falciparum [3]): 2.02 µM
IC50 (Plasmodium falciparum [4]): 4.22 µM

COc1ccccc1N1CCN(CCC(O)c2ccccc2)CC1 (stereo unspecified)
selectivity ratio [1]: > 39
CC50 [2]: > 612 µM
IC50 (Plasmodium falciparum [3]): 15.7 µM
IC50 (Plasmodium falciparum [4]): 13.9 µM

OC(CCN1CCN(c2ccc(C(F)(F)F)cc2)CC1)c1ccc(F)c2ccccc12 (stereo unspecified)
IC50 (Plasmodium falciparum [3]): 0.93 µM

OC(CCN1CC=C(c2ccc(F)cc2)CC1)c1ccccc1 (stereo unspecified)
selectivity ratio [1]: 13
CC50 [2]: 121 µM
IC50 (Plasmodium falciparum [3]): 9.04 µM
IC50 (Plasmodium falciparum [4]): 10.6 µM

COc1ccc(C(O)CCN2CC=C(c3ccc(F)cc3)CC2)c(OC)c1 (stereo unspecified)
selectivity ratio [1]: 10
CC50 [2]: 91.4 µM
IC50 (Plasmodium falciparum [3]): 9.48 µM
IC50 (Plasmodium falciparum [4]): 24.1 µM

COc1ccc(C(O)CCN2CCN(c3ccccc3OC)CC2)cc1 (stereo unspecified)
selectivity ratio [1]: 46
CC50 [2]: 371 µM
IC50 (Plasmodium falciparum [3]): 7.98 µM
IC50 (Plasmodium falciparum [4]): 10.5 µM

OC(CCN1CC=C(c2ccc(F)cc2)CC1)c1ccc(Cl)cc1 (stereo unspecified)
selectivity ratio [1]: 48
CC50 [2]: 110 µM
IC50 (Plasmodium falciparum [3]): 2.29 µM
IC50 (Plasmodium falciparum [4]): 3.57 µM

O=[N+]([O-])c1ccc(N2CCC(NCCC(O)c3ccc(F)c(F)c3)CC2)c(C(F)(F)F)c1 (stereo unspecified)
selectivity ratio [1]: 25
CC50 [2]: 13.3 µM
IC50 (Plasmodium falciparum [3]): 0.53 µM
IC50 (Plasmodium falciparum [4]): 0.67 µM

O=[N+]([O-])c1ccc(N2CCC(NCCC(O)c3ccc(F)c(Cl)c3)CC2)c(C(F)(F)F)c1 (stereo unspecified)
selectivity ratio [1]: 9
CC50 [2]: 4.61 µM
IC50 (Plasmodium falciparum [3]): 0.51 µM
IC50 (Plasmodium falciparum [4]): 0.71 µM

O=[N+]([O-])c1cc(C(F)(F)F)ccc1N1CCN(CCC(O)c2ccc(F)c3ccccc23)CC1 (stereo unspecified)
IC50 (Plasmodium falciparum [3]): 5 µM
